Experiments:
SK-VLB = assay: Inhibitory concentration that reduced the viability of SKVLB cell population by 50%.; assay type: functional, cell-based; settings: Homo sapiens
SK-OV-3 = assay: Inhibitory concentration the viability of SKOV 3 cell population by 50%.; assay type: functional, cell-based; settings: Homo sapiens
HT-29 = assay: Inhibitory concentration that reduced the viability of HT 29 cell population by 50%.; assay type: functional, cell-based; settings: Homo sapiens
DNA topoisomerase 1 = molecular target: T1, DNA topoisomerase 1 (Homo sapiens, UniProt P11387); assay: Inhibit supercoil relaxation property of topoisomerase I.
T1 sequence (P11387 whole entry): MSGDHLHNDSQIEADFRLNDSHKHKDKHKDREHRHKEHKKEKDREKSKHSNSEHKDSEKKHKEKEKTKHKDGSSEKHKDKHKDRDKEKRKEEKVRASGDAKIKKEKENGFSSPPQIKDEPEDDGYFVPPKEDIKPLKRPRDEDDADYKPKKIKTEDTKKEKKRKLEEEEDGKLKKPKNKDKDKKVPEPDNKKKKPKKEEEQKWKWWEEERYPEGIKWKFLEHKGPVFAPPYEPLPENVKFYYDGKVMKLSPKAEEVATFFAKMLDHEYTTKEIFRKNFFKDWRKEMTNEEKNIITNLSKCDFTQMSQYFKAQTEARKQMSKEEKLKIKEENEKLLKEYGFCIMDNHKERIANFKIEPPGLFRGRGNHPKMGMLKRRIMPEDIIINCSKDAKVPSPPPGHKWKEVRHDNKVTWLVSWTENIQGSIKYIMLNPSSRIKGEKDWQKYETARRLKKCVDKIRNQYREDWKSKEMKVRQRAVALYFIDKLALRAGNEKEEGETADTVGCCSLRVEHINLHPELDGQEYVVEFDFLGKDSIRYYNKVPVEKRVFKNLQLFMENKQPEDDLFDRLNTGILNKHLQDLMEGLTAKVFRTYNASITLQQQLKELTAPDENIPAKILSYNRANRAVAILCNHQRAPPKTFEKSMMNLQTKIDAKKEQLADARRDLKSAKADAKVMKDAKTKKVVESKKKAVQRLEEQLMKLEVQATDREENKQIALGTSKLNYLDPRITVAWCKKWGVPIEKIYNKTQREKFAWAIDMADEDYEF
In short: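 Supercoiled pBR322 DNA (0.25 μg) incubated with topoisomerase I (0.5 unit) and ligand, 30 min at 37 °C. Then a further 30 min at 37 °C in SDS-containing loading buffer, agarose gel run overnight, and ethidium bromide staining. Supercoiled DNA remaining was quantified by laser densitometry of the photographic negative.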

KB = assay: Inhibitory concentration that reduced the viability of KB cell population by 50%.; assay type: functional, cell-based; settings: Homo sapiens
In short: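 KB cells in Eagle's MEM with 10% calf serum, 37 °C, humidified 5% CO2, seeded at 3 × 10³ cells/mL and cultured 24 h. Compounds added in triplicate at several concentrations, with compound-free control wells, for 3 days. Value is the concentration reducing cell count by 50%.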

Question: Which IC50 (SK-VLB) does the source give for `CCC1(O)C(=O)OCc2c1cc1n(c2=O)Cc2cc3cc(OCC(=O)O)ccc3nc2-1` (centres undefined) here?
Answer: 2.1 µM

Question: What about the IC50 (SK-OV-3) of the same compound?
Answer: 1.2 µM

Question: And the IC50 (HT-29)?
Answer: 2.8 µM

Question: And the IC50 (DNA topoisomerase 1)?
Answer: 1.12 µM

Question: And the IC50 (KB)?
Answer: 0.25 µM

Question: How did the IC50 (SK-VLB) turn out when `CCC1(O)C(=O)OCc2c1cc1n(c2=O)Cc2cc3cc(OCC(=O)ONc4cc(C(=O)Nc5cc(C(=O)Nc6cc(C(=O)NCCCN(C)C)n(COC)c6)n(COC)c5)n(COC)c4)ccc3nc2-1` (racemic) was run?
Answer: > 10 µM

Question: What about the IC50 (SK-OV-3) of the same compound?
Answer: > 10 µM

Question: What about the IC50 (HT-29) of the same compound?
Answer: > 10 µM

Question: What about the IC50 (DNA topoisomerase 1) of the same compound?
Answer: 11.9 µM

Question: What about the IC50 (KB) of the same compound?
Answer: 5.5 µM

Question: Which results are given for `CCC1(O)C(=O)OCc2c1cc1n(c2=O)Cc2cc3ccccc3nc2-1` (single isomer, unassigned) [CAMPTOTHECIN]?
Answer: IC50 (SK-VLB): 0.053 µM; IC50 (SK-OV-3): 0.051 µM; IC50 (HT-29): 0.0878 µM; IC50 (KB): 0.008 µM

Question: For `CCC1(O)C(=O)OCc2c1cc1n(c2=O)Cc2cc3cc(OCCNC(=O)c4cc(NC(=O)c5cc(NC(=O)CCCN(C)C)cn5COC)cn4COC)ccc3nc2-1` (racemic), which IC50 (SK-VLB) is on record?
Answer: > 10 µM

Question: What about the IC50 (SK-OV-3) of the same compound?
Answer: 4.3 µM

Question: What about the IC50 (HT-29) of the same compound?
Answer: 6.2 µM

Question: And the IC50 (DNA topoisomerase 1)?
Answer: 4.82 µM

Question: And the IC50 (KB)?
Answer: 6.29 µM

Question: With `CCCC(=O)Nc1ccc(C(=O)Nc2cc(C(=O)Nc3cc(C(=O)NCCOc4ccc5nc6c(cc5c4)Cn4c-6cc5c(c4=O)COC(=O)C5(O)CC)n(COC)c3)n(COC)c2)n1COC` (racemic) as the compound, how does the IC50 (SK-VLB) read?
Answer: > 10 µM

Question: And the IC50 (SK-OV-3)?
Answer: 3.6 µM

Question: What about the IC50 (HT-29) of the same compound?
Answer: 7.1 µM

Question: And the IC50 (KB)?
Answer: 5.09 µM

Question: For `CCC1(O)C(=O)OCc2c1cc1n(c2=O)Cc2cc3cc(OCCN)ccc3nc2-1` (centres undefined), which IC50 (KB) is on record?
Answer: 0.175 µM

Question: Which results are given for `CCC1(O)C(=O)OCc2c1cc1n(c2=O)Cc2cc3cc(OCC(=O)ONc4cc(C(=O)Nc5cc(C(=O)NCCCN(C)C)n(COC)c5)n(COC)c4)ccc3nc2-1` (racemic)?
Answer: IC50 (SK-VLB): > 10 µM; IC50 (SK-OV-3): > 10 µM; IC50 (HT-29): > 10 µM; IC50 (KB): 0.663 µM

Question: Which results are given for `CCC1(O)C(=O)OCc2c1cc1n(c2=O)Cc2cc3cc(OCCNC(=O)c4cc(NC(=O)c5cc(NC(=O)c6ccc(NC(=O)CCCN(C)C)n6COC)cn5COC)cn4COC)ccc3nc2-1` (racemic)?
Answer: IC50 (SK-VLB): > 10 µM; IC50 (SK-OV-3): 9.7 µM; IC50 (HT-29): > 10 µM; IC50 (DNA topoisomerase 1): 1.97 µM; IC50 (KB): 1 µM

Question: With `COc1cccc2c1C(=O)c1c(O)c3c(c(O)c1C2=O)C[C@@](O)(C(=O)CO)C[C@@H]3O[C@H]1C[C@H](N)[C@H](O)[C@H](C)O1` [DOXORUBICIN] as the compound, how does the IC50 (SK-VLB) read?
Answer: 6.54 µM

Question: And the IC50 (SK-OV-3)?
Answer: 0.0251 µM

Question: And the IC50 (HT-29)?
Answer: 0.28 µM

Question: What about the IC50 (KB) of the same compound?
Answer: 0.015 µM

Question: For `CCCC(=O)Nc1cc(C(=O)NCCOc2ccc3nc4c(cc3c2)Cn2c-4cc3c(c2=O)COC(=O)C3(O)CC)n(COC)c1` (centres undefined), which IC50 (SK-VLB) is on record?
Answer: > 10 µM

Question: What about the IC50 (SK-OV-3) of the same compound?
Answer: 5.1 µM

Question: What about the IC50 (HT-29) of the same compound?
Answer: 8.1 µM

Question: What about the IC50 (KB) of the same compound?
Answer: 15.3 µM

Question: With `CCCC(=O)Nc1cn(COC)c(C(=O)Nc2cn(COC)c(C(=O)NCCOc3ccc4nc5c(cc4c3)Cn3c-5cc4c(c3=O)COC(=O)C4(O)CC)n2)n1` (racemic) as the compound, how does the IC50 (SK-VLB) read?
Answer: > 10 µM

Question: And the IC50 (SK-OV-3)?
Answer: 3.2 µM

Question: What about the IC50 (HT-29) of the same compound?
Answer: 6 µM

Question: And the IC50 (DNA topoisomerase 1)?
Answer: 2.42 µM

Question: What about the IC50 (KB) of the same compound?
Answer: 3.08 µM

Question: What does the source list for `Cn1cc(NC(=O)c2cc(NC(=O)c3cc(NC=O)cn3C)cn2C)cc1C(=O)NCCC(=N)N` [STALLIMYCIN]?
Answer: IC50 (SK-VLB): > 10 µM; IC50 (HT-29): 54.7 µM; IC50 (DNA topoisomerase 1): 2.7 µM; IC50 (KB): 8.4 µM

Question: How did the IC50 (SK-VLB) turn out when `Cn1cc(NC(=O)c2cc(NC(=O)CNC(=N)N)cn2C)cc1C(=O)NCCC(=N)N` [NETROPSIN] was run?
Answer: > 10 µM

Question: And the IC50 (HT-29)?
Answer: 44.7 µM

Question: And the IC50 (DNA topoisomerase 1)?
Answer: 62 µM

Question: What about the IC50 (KB) of the same compound?
Answer: 47.1 µM

Question: Which IC50 (SK-VLB) does the source give for `CCC1(O)C(=O)OCc2c1cc1n(c2=O)Cc2cc3cc(OCCNC(=O)c4cc(NC(=O)CCCN(C)C)cn4COC)ccc3nc2-1` (centres undefined) here?
Answer: 3.5 µM

Question: What about the IC50 (SK-OV-3) of the same compound?
Answer: 1.5 µM

Question: What about the IC50 (HT-29) of the same compound?
Answer: 3.4 µM

Question: What about the IC50 (DNA topoisomerase 1) of the same compound?
Answer: 2.6 µM

Question: What about the IC50 (KB) of the same compound?
Answer: 5.68 µM

Question: What does the source list for `CCCC(=O)Nc1cn(COC)c(C(=O)NCCOc2ccc3nc4c(cc3c2)Cn2c-4cc3c(c2=O)COC(=O)C3(O)CC)n1` (centres undefined)?
Answer: IC50 (SK-VLB): > 10 µM; IC50 (SK-OV-3): 1.3 µM; IC50 (HT-29): 6.9 µM; IC50 (DNA topoisomerase 1): 2.38 µM; IC50 (KB): 1 µM

Question: `CCCC(=O)Nc1cc(C(=O)Nc2cc(C(=O)NCCOc3ccc4nc5c(cc4c3)Cn3c-5cc4c(c3=O)COC(=O)C4(O)CC)n(COC)c2)n(COC)c1` (racemic) was tested. Which IC50 (SK-VLB) did it give?
Answer: > 10 µM

Question: And the IC50 (SK-OV-3)?
Answer: > 10 µM

Question: What about the IC50 (HT-29) of the same compound?
Answer: > 10 µM

Question: And the IC50 (DNA topoisomerase 1)?
Answer: 16.6 µM

Question: And the IC50 (KB)?
Answer: 3.25 µM
